Laboratory results reported in ChEMBL document CHEMBL4732158, “Bicyclic Ligand-Biased Agonists of S1P: Exploring Side Chain Modifications to Modulate the PK, PD, and Safety Profiles” (J Med Chem, 2021).

Tests used:
Rattus norvegicus [1] = experiment: Reduction in circulating lymphocytes count in Lewis rat at 1 mg/kg, po measured at 4 hrs by hematology analyzer based analysis; type: functional; design: scale not given: the % may be the effect or the level left
Outline: (§1)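 Lewis rats (n = 2−4) dosed orally at 0.5, 1, 2 or 5 mg/kg; blood parent and phosphate metabolite concentrations and lymphocyte counts taken 4 and 24 h post-dose; phosphate-to-parent ratio from 24 h levels; significance versus vehicle by ANOVA with Dunnett's test.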

[2] = Drug concentration in Lewis rat blood assessed as concentration of parent compound at 1 mg/kg, po measured at 4 hrs by LC-MS/MS analysis; type: ADME, organism-based; conditions: read-out: Ct; for concentration: in vivo, 1 mg/kg, 4 h; for concentration at 4 h: Lewis, blood; outline: as §1
[3] = Drug metabolism in Lewis rat blood assessed as concentration of parent compound at 1 mg/kg, po measured at 24 hrs by LC-MS/MS analysis; type: ADME, organism-based; conditions: for concentration / Ct: in vivo, 1 mg/kg, 24 h; for concentration / concentration at 24 h: read-out: Ct; for Ct: BLD = below limit of detection; for concentration at 24 h: Lewis, blood; outline: as §1
[4] = Pulmonary toxicity in Lewis rat assessed as fold elevation of BAL protein content at 1 mg/kg, po by chemistry analyzer based analysis relative to control; type: organism-based; conditions: in vivo
Outline: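 Lewis rats dosed orally; bronchoalveolar lavage protein measured at study end, expressed as fold over vehicle control.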

[5] = Reduction in circulating lymphocytes count in Lewis rat at 1 mg/kg, po measured at 24 hrs by hematology analyzer based analysis; type: organism-based; design: scale not given: the % may be the effect or the level left; conditions: in vivo; outline: as §1
[6] = Cardiotoxicity in human iPSC derived cardiomyocytes assessed as change in heart rate at 1 nM measured over 2 hrs by multi-electrode array relative to control; type: toxicity, cell-based; conditions: stem cell-derived cardiomyocyte, 0.001 µM
Outline: (§2)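 Phosphate metabolite of each compound prepared and tested on cultured human induced pluripotent stem cell-derived cardiomyocytes at 1 and 10 nM; beat rate change averaged over three or more replicates per concentration unless noted (some n = 2).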

[7] = Cardiotoxicity in human iPSC derived cardiomyocytes assessed as change in heart rate at 10 nM measured over 2 hrs by multi-electrode array relative to control; type: toxicity, cell-based; conditions: stem cell-derived cardiomyocyte, 0.01 µM; outline: as §2
[8] = Half life in Lewis rat at 1 mg/kg, po measured at 4 to 72 hrs; type: ADME, organism-based; conditions: in vivo, time 4-72 hrs
Outline: (§3)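 Half-life estimated from oral-dosing blood PK profiles in Lewis rats sampled at four time points: 4, 24, 48 and 72 h.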

[9] = Drug metabolism in Lewis rat blood assessed as phosphate ester metabolite to parent ratio at 1 mg/kg, po measured at 24 hrs by LC-MS/MS analysis; conditions: in vivo
[10] = Reduction in circulating lymphocytes count in Lewis rat at 2 mg/kg, po measured at 24 hrs by hematology analyzer based analysis; type: Functional, organism-based; design: scale not given: the % may be the effect or the level left; conditions: in vivo
Outline: (§4)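 Lewis rats (n = 2−4) dosed orally; whole-blood lymphocyte counts taken 4 h and 24 h after dosing and reduction expressed versus vehicle-treated rats. Significance by ANOVA with Dunnett's test (p < 0.05 vs vehicle). Blood levels of parent and phosphate metabolite measured at the same time points in this PK/PD screen.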

Rattus norvegicus [11] = experiment: Reduction in circulating lymphocytes count in Lewis rat at 2 mg/kg, po measured at 4 hrs by hematology analyzer based analysis; type: functional; design: scale not given: the % may be the effect or the level left; outline: as §4
[12] = Drug concentration in Lewis rat blood assessed as concentration of parent compound at 2 mg/kg, po measured at 4 hrs by LC-MS/MS analysis; type: ADME, organism-based; conditions: Lewis, blood, read-out: Ct; outline: as §1
[13] = Drug concentration in Lewis rat blood assessed as concentration of parent compound at 2 mg/kg, po measured at 24 hrs by LC-MS/MS analysis; type: ADME, organism-based; conditions: in vivo; for concentration: read-out: Ct; outline: as §1
[14] = Half life in Lewis rat at 2 mg/kg, po measured at 4 to 72 hrs; type: ADME, organism-based; conditions: Lewis, in vivo, time 4-72 hrs; outline: as §3
[15] = Ratio of drug metabolism in Lewis rat blood assessed as phosphate ester metabolite to parent drug at 2 mg/kg, po measured at 24 hrs by LC-MS/MS analysis; type: ADME, organism-based; conditions: in vivo; outline: as §1

## CCCCCCOC1CCc2cc([C@H]3CC[C@](N)(CO)C3)ccc2C1 (stereo in doubt; 30b)
Rattus norvegicus [1]; 1 mg/kg, 4 h
  Activity: 20%
[2]
  concentration: 362 nM
[3]
  concentration: 417 nM
[4]
  fold change (FC): 1.4

## CCCCCCOC1CCc2cc([C@H]3CC[C@](N)(CO)C3)ccc2C1 (stereo in doubt; 30a)
Rattus norvegicus [1]; 1 mg/kg, 4 h
  Activity: 39%
[2]
  concentration: 53 nM
[5]
  Activity: 82%
[3]
  concentration: 28 nM
[4]
  fold change (FC): 1.1
[6]
  Activity: -39%
[7]
  Activity: -40%

## CCCOCCOC[C@H]1CCc2cc([C@H]3CC[C@](N)(CO)C3)ccc2C1
Rattus norvegicus [1]
  Activity: 67%
[2]
  concentration at 4 h: 78 nM
[5]
  Activity: 20%
[3]
  Ct: Bld
[4]
  fold change (FC): 2.4

## CCCC/C=C/[C@@H]1CCc2cc([C@H]3CC[C@](N)(CO)C3)ccc2C1
Rattus norvegicus [1]
  Activity: 0%
[2]
  concentration at 4 h: 57 nM
[5]
  Activity: 72%
[3]
  concentration at 24 h: 77 nM
[8]
  half-life: > 75 h
[9]
  Ratio: 2.6

## CC/C=C/CC[C@@H]1CCc2cc([C@H]3CC[C@](N)(CO)C3)ccc2C1
Rattus norvegicus [1]
  Activity: 27%
[2]
  concentration at 4 h: 66 nM
[5]
  Activity: 74%
[3]
  concentration at 24 h: 140 nM
[8]
  half-life: 4 h
[4]
  fold change (FC): 1.1
[6]
  Activity: -11%
[7]
  Activity: -33%
[9]
  Ratio: 5.8

## CCCCCOC[C@@H]1CCc2cc([C@H]3CC[C@](N)(CO)C3)ccc2C1
Rattus norvegicus [1]
  Activity: 27%
[2]
  concentration at 4 h: 27 nM
[5]
  Activity: 80%
[3]
  concentration at 24 h: 28 nM
[4]
  fold change (FC): 2

## C=CCCCC[C@@H]1CCc2cc([C@H]3CC[C@](N)(CO)C3)ccc2C1
Rattus norvegicus [1]
  Activity: 9%
[2]
  concentration at 4 h: 30 nM
[5]
  Activity: 75%
[3]
  concentration at 24 h: 40 nM
[8]
  half-life: 47 h
[9]
  Ratio: 19

## COCCC1CCc2cc([C@H]3CC[C@](N)(CO)C3)ccc2C1 (stereo in doubt; 21b)
[10]
  Activity: 2%

## COCCC1CCc2cc([C@H]3CC[C@](N)(CO)C3)ccc2C1 (stereo in doubt; 21a)
Rattus norvegicus [11]
  Activity: 0%
[10]
  Activity: 12%

## CCC/C=C\CC1CCc2cc([C@H]3CC[C@](N)(CO)C3)ccc2C1 (single isomer, unassigned)
Rattus norvegicus [1]
  Activity: 13%
[2]
  concentration at 4 h: 10 nM
[5]
  Activity: 71%
[3]
  concentration at 24 h: 14 nM
[8]
  half-life: 59 h
[6]
  Activity: -11%
[7]
  Activity: -25%
[9]
  Ratio: 8.6

## CCCCCCCOC1CCc2cc([C@H]3CC[C@](N)(CO)C3)ccc2C1 (stereo in doubt; 33b)
Rattus norvegicus [1]; 1 mg/kg, 4 h
  Activity: 14%
[2]
  concentration: 40 nM
[3]
  concentration: 25 nM
[4]
  fold change (FC): 1

## CCCCCOC[C@H]1CCc2cc([C@H]3CC[C@](N)(CO)C3)ccc2C1
Rattus norvegicus [1]
  Activity: 7%
[2]
  concentration at 4 h: 12 nM
[5]
  Activity: 32%
[3]
  concentration at 24 h: 18 nM
[4]
  fold change (FC): 1.7

## CCCC/C=C\[C@@H]1CCc2cc([C@H]3CC[C@](N)(CO)C3)ccc2C1
Rattus norvegicus [1]
  Activity: 4%
[2]
  concentration at 4 h: 24 nM
[5]
  Activity: 0%
[3]
  concentration at 24 h: 24 nM
[9]
  Ratio: 0.27

## C=CCCOC[C@@H]1CCc2cc([C@H]3CC[C@](N)(CO)C3)ccc2C1
Rattus norvegicus [11]
  Activity: 55%
[12]
  concentration at 4 h: 170 nM
[10]
  Activity: 74%
[13]
  concentration: 48 nM
[14]
  half-life: 11 h
[15]
  Ratio: 0.9

## CCCCCCCOC1CCc2cc([C@H]3CC[C@](N)(CO)C3)ccc2C1 (stereo in doubt; 33a)
Rattus norvegicus [1]; 1 mg/kg, 4 h
  Activity: 13%
[2]
  concentration at 4 h: 32 nM
[5]
  Activity: 80%
[3]
  concentration: 54 nM
[8]
  half-life: 29 h
[4]
  fold change (FC): 0.85

## CCSCCCC1CCc2cc([C@H]3CC[C@](N)(CO)C3)ccc2C1 (single isomer, unassigned)
Rattus norvegicus [11]
  Activity: 65%
[12]
  concentration at 4 h: 190 nM
[10]
  Activity: 74%
[13]
  concentration: 42 nM
[14]
  half-life: 14 h
[6]
  Activity: -42%
[7]
  Activity: -53%

## CCC/C=C/CC1CCc2cc([C@H]3CC[C@](N)(CO)C3)ccc2C1 (single isomer, unassigned)
Rattus norvegicus [1]
  Activity: 10%
[2]
  concentration at 4 h: 31 nM
[5]
  Activity: 62%
[3]
  concentration at 24 h: 51 nM
[8]
  half-life: 62 h
[6]
  Activity: -9.6%
[7]
  Activity: -23%
[9]
  Ratio: 2.3

## CC/C=C\CC[C@@H]1CCc2cc([C@H]3CC[C@](N)(CO)C3)ccc2C1
Rattus norvegicus [1]
  Activity: 31%
[2]
  concentration at 4 h: 165 nM
[5]
  Activity: 69%
[3]
  concentration at 24 h: 180 nM
[8]
  half-life: 5 h
[6]
  Activity: -21%
[7]
  Activity: -38%
[9]
  Ratio: 1.3

## CCCOCCOC1CCc2cc([C@H]3CC[C@](N)(CO)C3)ccc2C1 (stereo partly specified)
Rattus norvegicus [1]
  Activity: 72%
Rattus norvegicus [11]
  Activity: 0%
[2]
  concentration at 4 h: 46 nM
[12]
  concentration at 4 h: 100 nM
[5]
  Activity: 70%
[10]
  Activity: 40%
[3]
  Ct: Bld
[13]; BLD = below limit of detection
  Ct: Bld
[15]
  Ratio: 2.4
[4]
  fold change (FC): 1.3

## CCCCOC[C@@H]1CCc2cc([C@H]3CC[C@](N)(CO)C3)ccc2C1
Rattus norvegicus [1]
  Activity: 42%
[2]
  concentration at 4 h: 66 nM
[5]
  Activity: 71%
[3]
  concentration at 24 h: 39 nM
[4]
  fold change (FC): 0.95
[9]
  Ratio: 0.64

## CCCCCOC1CCc2cc([C@H]3CC[C@](N)(CO)C3)ccc2C1 (stereo in doubt; 10a)
Rattus norvegicus [1]; 1 mg/kg, 4 h
  Activity: 62%
[2]
  concentration at 4 h: 244 nM
[5]
  Activity: 78%
[3]
  concentration at 24 h: 210 nM
[4]
  fold change (FC): 0.94
[9]
  Ratio: 0.86

## CCCCCOC1CCc2cc([C@H]3CC[C@](N)(CO)C3)ccc2C1 (stereo in doubt; 10b)
Rattus norvegicus [1]; 1 mg/kg, 4 h
  Activity: 32%
[2]
  concentration: 215 nM
[5]
  Activity: 67%
[3]
  concentration: 240 nM
[6]
  Activity: -12%
[7]
  Activity: -49%
[9]
  Ratio: 0.27

## COCCOC[C@@H]1CCc2cc([C@H]3CC[C@](N)(CO)C3)ccc2C1
Rattus norvegicus [1]
  Activity: 16%
[2]
  concentration at 4 h: 15 nM
[5]
  Activity: 13%
[3]
  Ct: Bld
[4]
  fold change (FC): 1.3
